# Reference: paper PMC8892665 (ACS Omega, 2022)
# Several values for one entry are separate records, joined by “and”; a condition that tells them apart may be missing. Identical values can stand only once.
# Tests used:
# [1] = biological target: calf intestinal alkaline phosphatase (CIAP) (Bos taurus, UniProt P19111); test: Calf intestinal alkaline phosphatase inhibition assay; format: biochemical
# [2] = DPPH free radical scavenging; conditions: for DPPH radical scavenging % inhibition: at 100 μg/mL; for DPPH radical scavenging IC50: concentrations 100, 50, 25, 10 μg/mL, graphical method
# Procedure, shortened: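 DPPH (3.92 mg per 100 mL of 82% methanol) was combined with test compound at final 100, 50, 25 or 10 μg/mL and incubated 1 h at 25 °C in the dark. Absorbance at 517 nm. Scavenging % = […]. Triplicate, ascorbic acid positive control, IC50 obtained graphically.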
# calf intestinal alkaline phosphatase (CIAP), sequence (P19111 20-533): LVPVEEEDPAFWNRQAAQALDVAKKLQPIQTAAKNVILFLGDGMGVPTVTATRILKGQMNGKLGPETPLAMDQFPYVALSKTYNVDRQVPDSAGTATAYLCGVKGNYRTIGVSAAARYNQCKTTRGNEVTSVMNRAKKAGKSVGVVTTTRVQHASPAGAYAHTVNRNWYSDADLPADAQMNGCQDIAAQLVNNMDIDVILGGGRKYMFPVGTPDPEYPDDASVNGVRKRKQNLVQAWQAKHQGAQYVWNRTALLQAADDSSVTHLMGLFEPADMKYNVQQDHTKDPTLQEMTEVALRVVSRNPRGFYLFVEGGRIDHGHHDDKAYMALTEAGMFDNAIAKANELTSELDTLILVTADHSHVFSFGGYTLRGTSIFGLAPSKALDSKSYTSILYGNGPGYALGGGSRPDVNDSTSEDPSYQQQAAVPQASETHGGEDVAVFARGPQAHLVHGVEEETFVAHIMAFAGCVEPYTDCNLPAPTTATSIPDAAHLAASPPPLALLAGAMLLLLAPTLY
Compound,alkaline phosphatase inhibitory activity (in words) [1],DPPH radical scavenging IC50 [2],DPPH radical scavenging % inhibition [2]
"4-(2-Hydroxyphenyl)-6-(2-methoxyphenyl)-3,4,6,7-tetrahydro-1H-pyrrolo[3,4-d]pyrimidine-2,5-dione [4i]",good activity,,less than 50%
"4-(2-Hydroxyphenyl)-6-(2-nitrophenyl)-3,4,6,7-tetrahydro-1H-pyrrolo[3,4-d]pyrimidine-2,5-dione [4h]",moderate activity,1.72 µg/mL,approximately 70%
"4-(2-Hydroxyphenyl)-6-(3-methoxyphenyl)-3,4,6,7-tetrahydro-1H-pyrrolo[3,4-d]pyrimidine-2,5-dione [4k]",no inhibition,,less than 50%
"4-(4-Hydroxyphenyl)-6-(2-methoxyphenyl)-3,4,6,7-tetrahydro-1H-pyrrolo[3,4-d]pyrimidine-2,5-dione [3k]",low activities,,less than 50%
"4-(4-Hydroxyphenyl)-6-(3-methoxyphenyl)-3,4,6,7-tetrahydro-1H-pyrrolo[3,4-d]pyrimidine-2,5-dione [3i]",no inhibition,,less than 50%
"6-(4-Hydroxyphenyl)-6-(2-nitrophenyl)-3,4,6,7-tetrahydro-1H-pyrrolo[3,4-d]pyrimidine-2,5-dione [3h]",moderate activity,2.61 µg/mL,about 60%
"O=C1NC2=C(C(=O)N(Cc3ccccc3)C2)C(c2ccc(O)cc2)N1 (stereo not shown) [3a, 6-Benzyl-4-(4-hydroxyphenyl)-3,4,6,7-tetrahydro-1H-pyrrolo[3,4-d]pyrimidine-2,5-dione]",no inhibition,2.61 µg/mL,about 60%
"CCCCCCCCN1CC2=C(C1=O)C(c1ccc(O)cc1)NC(=O)N2 (stereo not shown) [3b, 4-(4-Hydroxyphenyl)-6-octyl-3,4,6,7-tetrahydro-1H-pyrrolo[3,4-d]pyrimidine-2,5-dione]",,2.6 µg/mL,
"O=C1NC2=C(C(=O)N(Cc3ccc(Cl)cc3)C2)C(c2ccc(O)cc2)N1 (stereo not shown) [3c, 6-(4-Chlorobenzyl)-4-(4-hydroxyphenyl)-3,4,6,7-tetrahydro-1H-pyrrolo[3,4-d]pyrimidine-2,5-dione]",low activities,,less than 50%
"O=C1NC2=C(C(=O)N(Cc3ccc(F)cc3)C2)C(c2ccc(O)cc2)N1 (stereo not shown) [3d, 6-(4-Fluorobenzyl)-4-(4-hydroxyphenyl)-3,4,6,7-tetrahydro-1H-pyrrolo[3,4-d]pyrimidine-2,5-dione]",,,less than 50%
"O=C1NC2=C(C(=O)N(Cc3ccccc3)C2)C(c2ccccc2O)N1 (stereo not shown) [4a, 6-Benzyl-4-(2-hydroxyphenyl)-3,4,6,7-tetrahydro-1H-pyrrolo[3,4-d]pyrimidine-2,5-dione]",,,less than 50%
"O=C1NC2=C(C(=O)N(Cc3ccc(F)cc3)C2)C(c2ccccc2O)N1 (stereo not shown) [4d, 6-(4-Fluorobenzyl)-4-(2-hydroxyphenyl)-3,4,6,7-tetrahydro-1H-pyrrolo[3,4-d]pyrimidine-2,5-dione]",,,less than 50%
"O=C1NC2=C(C(=O)N(c3ccc(Cl)cc3)C2)C(c2ccccc2O)N1 (stereo not shown) [4e, 6-(4-Chlorophenyl)-4-(2-hydroxyphenyl)-3,4,6,7-tetrahydro-1H-pyrrolo[3,4-d]pyrimidine-2,5-dione]",,,60%

# Continued, in another order:
alkaline phosphatase inhibitory activity (in words) [1],DPPH radical scavenging IC50 [2],Compound,DPPH radical scavenging % inhibition [2]
,2.86 µg/mL,"O=C1NC2=C(C(=O)N(c3ccc(F)cc3)C2)C(c2ccc(O)cc2)N1 (stereo not shown) [3f, 6-(4-Fluorophenyl)-4-(4-hydroxyphenyl)-3,4,6,7-tetrahydro-1H-pyrrolo[3,4-d]pyrimidine-2,5-dione]",
,1.85 µg/mL,"O=C1NC2=C(C(=O)N(c3nc4ccccc4[nH]3)C2)C(c2ccc(O)cc2)N1 (stereo not shown) [3g, 6-(1H-Benzo[d]imidazol-2-yl)-4-(4-hydroxyphenyl)-3,4,6,7-tetrahydro-1H-pyrrolo[3,4-d]pyrimidine-2,5-dione]",
,2.48 µg/mL,"COc1ccc(N2CC3=C(C2=O)C(c2ccc(O)cc2)NC(=O)N3)cc1 (stereo not shown) [3j, 4-(4-Hydroxyphenyl)-6-(4-methoxyphenyl)-3,4,6,7-tetrahydro-1H-pyrrolo[3,4-d]pyrimidine-2,5-dione]",
,2.731 µg/mL and 2.73 µg/mL,"CCCCCCCCN1CC2=C(C1=O)C(c1ccccc1O)NC(=O)N2 (stereo not shown) [4b, 4-(2-Hydroxyphenyl)-6-octyl-3,4,6,7-tetrahydro-1H-pyrrolo[3,4-d]pyrimidine-2,5-dione]",
no inhibition,,"O=C1NC2=C(C(=O)N(Cc3ccc(Cl)cc3)C2)C(c2ccccc2O)N1 (stereo not shown) [4c, 6-(4-Chlorobenzyl)-4-(2-hydroxyphenyl)-3,4,6,7-tetrahydro-1H-pyrrolo[3,4-d]pyrimidine-2,5-dione]",less than 50%
low activities,0.48 µg/mL,"O=C1NC2=C(C(=O)N(c3ccc(F)cc3)C2)C(c2ccccc2O)N1 (stereo not shown) [4f, 6-(4-Fluorophenyl)-4-(2-hydroxyphenyl)-3,4,6,7-tetrahydro-1H-pyrrolo[3,4-d]pyrimidine-2,5-dione]",highest percent of inhibition
no inhibition,0.75 µg/mL,"O=C1NC2=C(C(=O)N(c3nc4ccccc4[nH]3)C2)C(c2ccccc2O)N1 (stereo not shown) [4g, 6-(1H-Benzo[d]imidazol-2-yl)-4-(2-hydroxyphenyl)-3,4,6,7-tetrahydro-1H-pyrrolo[3,4-d]pyrimidine-2,5-dione]",80% and 70–80%
low activities,2.45 µg/mL,"COc1ccc(N2CC3=C(C2=O)C(c2ccccc2O)NC(=O)N3)cc1 (stereo not shown) [4j, 4-(2-Hydroxyphenyl)-6-(4-methoxyphenyl)-3,4,6,7-tetrahydro-1H-pyrrolo[3,4-d]pyrimidine-2,5-dione]",
,0.25 µg/mL,"O=C1O[C@H]([C@@H](O)CO)C(O)=C1O [ascorbic acid, reference compound]",97%
